Results published in BindingDB's records for doi:10.1021/acs.jmedchem.8b01529 (Boston University, 2019).
pIC50: −log10 of the molar value.

Target: DNA-(apurinic or apyrimidinic site) endonuclease (Homo sapiens, UniProt P27695)
Test: Inhibition of full length human APE1 assessed as reduction in endonuclease activity by measuring DNA cleavage of abasic sites using 6-FAM labelled two annealed oligonucleotides as AP site mimic substrate by fluorescence-based assay
Procedure, shortened: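 Purified full-length APE1 (0.25-1.25 nM) added at once to 50 nM annealed duplex: 5'-6-FAM-labelled AP-site-mimic strand paired with a quencher-labelled strand. Buffer 50 mM Tris, 1 mM MgCl2, 50 mM NaCl, pH 7.5. Compound in triplicate, 10-point 1:2 dilution from 100 μM. Fluorescence from cleavage read kinetically at five 1-min intervals. Reaction rate compared with DMSO vehicle.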

DNA-(apurinic or apyrimidinic site) endonuclease, sequence (P27695 whole entry): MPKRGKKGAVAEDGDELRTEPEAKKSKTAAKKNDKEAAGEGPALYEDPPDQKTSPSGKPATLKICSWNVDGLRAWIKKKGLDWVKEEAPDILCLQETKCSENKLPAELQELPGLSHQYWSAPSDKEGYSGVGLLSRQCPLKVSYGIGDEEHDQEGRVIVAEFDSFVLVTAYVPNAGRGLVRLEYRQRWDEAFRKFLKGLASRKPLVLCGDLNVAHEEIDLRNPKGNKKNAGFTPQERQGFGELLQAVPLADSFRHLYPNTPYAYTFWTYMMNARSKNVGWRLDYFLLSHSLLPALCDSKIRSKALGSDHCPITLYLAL

| SMILES | pIC50 |
| --- | --- |
| Cc1ccc(S(=O)(=O)n2cccc2[C@@H]2NC(=O)[C@H](Cc3c[nH]c4ccccc34)NC(=O)C(Oc3ccccc3)CCOC(=O)C/C=C/[C@@H]2C)cc1 (some centres not stated) | 5.27 |
| Cc1ccc(S(=O)(=O)n2cccc2[C@@H]2NC(=O)[C@H](Cc3c[nH]c4ccccc34)NC(=O)C(c3ccccc3)CCOC(=O)C/C=C/[C@@H]2C)cc1 (some centres not stated) | 5.92 |
